The source made the active and inactive calls.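 How the source made its calls, unless noted: active means fluorescence slope higher than the sample average by over 3 SD (cut at about -0.22 in these data, passing the limit was not always enough); inactive means the rest.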

The nature of assay [1]: inhibitors of TNFa-induced NFkB p65 translocation, primary screen, imaging, HUVEC, MLSMR starter and 10KST1 sets (AID 438;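 active means inhibition above 20% together with a positive visual image hit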;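 further: compound added about 3h40 before a 20 min TNFalpha stimulation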;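 on inhibition: signal is the nuclear over cytoplasmic p65 intensity ratio per well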). The settings on record: HUVEC TNFa-induced p65 nuclear translocation; cell count: measured here: nuclei count (cytotoxicity indicator), at 2.08 µM unless noted; inhibition: at 2 µM, stronger effect = higher value unless noted.
The nature of assay [2]: inhibitors of mutant huntingtin aggregation, primary screen, imaging, exon1htt(103Q)mCFP cells, high-content imaging (AID 483;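 active means visual image review flags a hit and inhibition of aggregation exceeds 20%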;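 further: compound exposure lasted 3 days before fixation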;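 on nuclei count: percent of the per-plate median nuclei count of sample wells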). Conditions: exon1htt(103Q)mCFP cell line, aggregate imaging, at 2 µM; inhibition of aggregation: stronger effect = higher value; nuclei count: measured here: cell count, toxicity.
Assay [3] can be described thus: inhibitors of E-selectin induction by TNFa, primary screen, imaging, HUVEC, immunofluorescence, MLSMR starter and 10KST1 sets (AID 487;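 active means visually confirmed hit in the image check and inhibition above 20%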;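 on inhibition: signal is fraction of cell area covered by stained E-selectin grains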;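 on nuclei count: 100% = median nuclei count of all wells on the same plate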). The settings on record: HUVEC TNFalpha-induced E-selectin immunofluorescence imaging, at 2 µM; inhibition: stronger effect = higher value; nuclei count: measured here: cell number, toxicity.
The target in assay [4] is Voltage-gated potassium channel subunit beta-2 (Rattus norvegicus) (UniProt P62483). Kind of assay: KvBeta enzyme negative modulators, primary screen, biochemical, NADPH fluorescence (AID 622).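 Further: slope of raw intensity against log time taken from 70 to 1610 s.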 Conditions: recombinant KvBeta, 4-cyanobenzaldehyde reduction, at 10 µM, stronger effect = higher value.
Chain of Voltage-gated potassium channel subunit beta-2 (Rattus norvegicus) (P62483 whole entry, looked up): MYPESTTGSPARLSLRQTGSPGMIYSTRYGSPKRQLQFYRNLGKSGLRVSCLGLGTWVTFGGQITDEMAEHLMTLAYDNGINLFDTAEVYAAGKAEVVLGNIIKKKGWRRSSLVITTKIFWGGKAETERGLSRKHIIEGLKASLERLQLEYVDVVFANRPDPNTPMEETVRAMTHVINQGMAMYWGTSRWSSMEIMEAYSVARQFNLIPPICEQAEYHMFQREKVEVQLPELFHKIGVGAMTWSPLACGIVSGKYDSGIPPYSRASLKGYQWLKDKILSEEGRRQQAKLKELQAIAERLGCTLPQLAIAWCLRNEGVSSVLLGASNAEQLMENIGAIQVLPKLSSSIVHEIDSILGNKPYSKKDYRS
For assay [5] the target is unchanged. Kind of assay: KvBeta positive modulators, primary screen, biochemical, NADPH fluorescence (AID 623;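 active means NADPH fluorescence slope more negative than the mean of all samples by about 3 SD, 99.7% confidence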;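 further: fluorescence intensity change per second fitted from 20 to 320 s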). Conditions: Recombinant KvBeta, NADPH fluorescence decrease slope, 10 min; at 10 µM; stronger effect = lower value.
The target of assay [6] is Alpha-2C adrenergic receptor (Homo sapiens) (UniProt P18825). Kind of assay: modulators of alpha2C/GIRK thallium flux, primary screen, cell-based, HEK293 alpha2C/GIRK1/2 (AID 624;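 active means fluorescence slope after compound addition differing from the mean of all screened samples at 99.7% confidence, in either direction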;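 further: slope of fluorescence ratio to pre-addition baseline per second over 15 to 24 s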). The settings on record: thallium flux BTC fluorescence, at 10 µM, actives lie on both sides.
Chain of Alpha-2C adrenergic receptor (Homo sapiens) (P18825 whole entry, looked up): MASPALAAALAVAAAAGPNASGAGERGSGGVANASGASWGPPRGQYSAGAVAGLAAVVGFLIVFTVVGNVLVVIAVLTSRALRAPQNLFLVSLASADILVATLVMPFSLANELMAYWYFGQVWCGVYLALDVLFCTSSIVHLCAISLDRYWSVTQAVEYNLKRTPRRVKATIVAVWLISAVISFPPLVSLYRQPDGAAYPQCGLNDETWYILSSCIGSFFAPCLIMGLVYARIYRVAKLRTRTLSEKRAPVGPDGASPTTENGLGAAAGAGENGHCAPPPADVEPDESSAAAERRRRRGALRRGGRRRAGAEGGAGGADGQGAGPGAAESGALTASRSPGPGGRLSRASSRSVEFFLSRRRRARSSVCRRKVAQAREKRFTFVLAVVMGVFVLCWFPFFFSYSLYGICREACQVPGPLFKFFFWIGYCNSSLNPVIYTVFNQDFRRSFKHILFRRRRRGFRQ
The nature of assay [7]: inhibitors of Sendai virus-induced IRF3 signaling, primary screen, TLR/RLR signaling modifier project, cell-based, Sendai virus stimulus, luciferase, 10K MLSCN set (AID 602276;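 active means inhibition at or above 50% at 10 µM; inactive means inhibition below 50%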;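 further: firefly luciferase from ISG56 promoter only with Renilla not read in this screen; 0% = Sendai virus plus DMSO and 100% = medium plus DMSO without virus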). Conditions: HEK293 RL24 IRF3 luciferase reporter, at 10 µM, stronger effect = higher value.
Assay [8] can be described thus: inhibitors of poly I:C-induced TLR3 signaling, primary screen, cell-based, poly I:C stimulus, luciferase, 10K MLSCN set (AID 602277;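 active means inhibition of the reporter signal at or above 50%; inactive means inhibition below 50%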). The settings on record: HEK293-TLR3 RL24 IRF3 luciferase reporter, at 10 µM, stronger effect = higher value. (Reporter assays use an easily measured gene product as a stand-in for the process of interest.)
Assay [9] concerns the target Muscarinic acetylcholine receptor M4 (Homo sapiens) (UniProt P08173). The experiment in a line: compounds altering M4/GIRK thallium flux, either direction, primary screen, M4 allosteric agonist project, cell-based, HEK293 M4/GIRK, BTC-AM (AID 625;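 active means fluorescence slope after compound addition differing from the mean of all tested samples at 99.7% confidence, mostly higher but some lower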;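 further: thallium influx through GIRK channels coupled to M4 in HEK293 cells with BTC-AM dye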). The settings on record: at 10 µM, actives lie on both sides. The gist of the method: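 assay system = HEK293 cells with M4 receptor and GIRK channels | medium = pH 7.3 thallium assay buffer | doses = 10 µM final, single point | timing = cells overnight at 37 °C, BTC-AM loading 1 h, reads 2 min total | signal = BTC-AM fluorescence, 1 Hz kinetic reads | read-out = post-addition slope, 15–24 s, of baseline-normalized fluorescence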

Assay [10] is described as follows: inhibitors of larval lipid processing in zebrafish, primary screen, whole organism, PED6 fluorescence, gall bladder and intestine (AID 686;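 active means a full or partial loss of lipid-probe fluorescence in the fish gall bladder, intestine or both, judged by eye; inactive means no fluorescence loss, or compound toxic to the fish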;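 further: larvae 5 to 7 days old with five fish per well; signal comes from phospholipase A2 cleavage of quenched PED6 carried via bile; overnight exposure to compound and PED6 before scoring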). Conditions: Zebrafish larvae PED6 lipid processing, fluorescence scoring. The gist of the method:
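Also added: quenched phospholipase substrate PED6, 100 nM final, ingested by larvae; System: zebrafish larvae, 5-7 d; Quantity: 5 larvae per well; Compound: 20 µM single dose; Schedule: overnight compound and PED6 incubation; Read-out: visual per-well fluorescence inhibition score; Measured by: By-eye fluorescence microscopy; Medium: E3.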

Chain of Muscarinic acetylcholine receptor M4 (Homo sapiens) (P08173 whole entry, looked up): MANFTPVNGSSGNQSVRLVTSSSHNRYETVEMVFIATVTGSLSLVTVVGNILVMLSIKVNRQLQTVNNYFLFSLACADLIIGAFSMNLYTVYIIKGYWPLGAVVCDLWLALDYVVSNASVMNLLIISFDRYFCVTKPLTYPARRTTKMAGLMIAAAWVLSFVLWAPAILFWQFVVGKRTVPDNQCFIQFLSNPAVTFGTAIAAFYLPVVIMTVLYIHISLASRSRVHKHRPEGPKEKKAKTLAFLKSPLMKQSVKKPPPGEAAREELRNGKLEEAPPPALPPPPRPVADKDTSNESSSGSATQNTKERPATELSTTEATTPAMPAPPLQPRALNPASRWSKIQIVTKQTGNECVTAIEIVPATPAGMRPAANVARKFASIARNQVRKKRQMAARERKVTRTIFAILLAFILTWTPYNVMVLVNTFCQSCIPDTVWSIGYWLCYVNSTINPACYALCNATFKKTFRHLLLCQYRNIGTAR

As usually defined, the inhibition is the relative decrease from the control value, in per cent. Regarding `C=CCn1c(O)c(C(C)=NCCCO)c(=O)[nH]c1=O`, in assay [1], the cell count was 631. In addition, the inhibition was 5.7% (inactive) in [1], -110% (inactive) in [3], -1.46% (inactive) in assay [7] and 16.8% (inactive) in [8]. Moreover, the inhibition of aggregation in assay [2] was -3.2% (inactive). The nuclei count in [2] was 108%; in assay [3], 156%. Moreover, the fluorescence slope in assay [4] was -0.467 (inactive). Moreover, the NADPH fluorescence slope in assay [5] was -4.7e-05 (inactive). In addition, the slope in assay [6] is 0.00383 (inactive).

As for `CCCCN1C(=O)NC(=O)C2(Cc3c(nc4c(C)cccn4c3=O)N3CCc4ccccc4C32)C1=O` (configuration not stated), the cell count in [1] was 373. The inhibition in assay [1] is -0.5% (inactive); in assay [3], -176% (inactive); in assay [7] it was 14% (inactive); in [8] it was 32.3% (inactive). For the same molecule, the inhibition of aggregation in assay [2] was -11.7% (inactive). In addition, the nuclei count in assay [2] was 106%; in assay [3], 111%. For the same molecule, in [4], the fluorescence slope was -0.482 (inactive). Besides, the NADPH fluorescence slope in assay [5] is -4.8e-05 (inactive). Further, the slope in assay [6] was 0.0045 (inactive).

The molecule `CCCCn1c(O)c(C(C)=NCCc2ccccc2)c(=O)[nH]c1=O` gave a cell count in assay [1] of 280. The inhibition in assay [1] is -5.3% (inactive); in assay [3], -114% (inactive); in assay [7], 3.98% (inactive); in assay [8] it was -8.74% (inactive). Besides, the inhibition of aggregation in [2] was 16.4% (inactive). Also, the nuclei count in assay [2] is 72.1%; in assay [3] it was 187%. For the same molecule, the values for the fluorescence slope in [4] and in assay [9] were -0.454 (inactive) and 0.00293 (inactive), respectively. For the same molecule, the NADPH fluorescence slope in assay [5] was -0.000351 (inactive).

For the molecule `CC(=O)N1CC(=O)Nc2ccc(Cl)cc2C1c1ccc(F)cc1` (configuration not stated), the cell count in assay [1] was 416. Also, the inhibition in assay [1] was 20.8% (inactive); in assay [3] it was -45.1% (inactive); in assay [7], -2.3% (inactive); in assay [8], -0.788% (inactive). Moreover, in assay [2], the inhibition of aggregation was -6.1% (inactive). In addition, the nuclei count was 103% in assay [2] and 105% in [3]. For the same molecule, the values for the fluorescence slope in assay [4] and in assay [9] were -0.569 (inactive) and 0.00574 (inactive), respectively. Also, the NADPH fluorescence slope in assay [5] was -1.5e-05 (inactive).

Take `CCOc1cc2[nH]c(=S)n(CCCC(=O)N3CCC4(CC3)OCCO4)c(=O)c2cc1OCC`: the cell count in [1] worked out at 429. In addition, the inhibition is 9.4% (inactive) in assay [1], -41.4% (inactive) in assay [3], -5.57% (inactive) in [7] and 17.4% (inactive) in assay [8]. Moreover, in [2], the inhibition of aggregation is -0.4% (inactive). Further, the nuclei count in assay [2] is 95.6%; in [3], 107%. In assay [4], the fluorescence slope was -0.464 (inactive). In [5], the NADPH fluorescence slope was 7.5e-06 (inactive). The slope in assay [6] is 0.00495 (inactive).

In assay [1], `O=C(c1ccc(CS(=O)(=O)c2ccccc2)o1)N1CCC2(CC1)OCCO2` showed a cell count of 379. In addition, the inhibition in assay [1] is 8% (inactive); in assay [3] it was -80.2% (inactive); in [7], -15.4% (inactive); in assay [8], -9.63% (inactive). In addition, the inhibition of aggregation in assay [2] is -2% (inactive). Moreover, the nuclei count came out at 97% in assay [2] and 107% in assay [3]. Also, the results for the fluorescence slope in assay [4] and in [9] were -0.523 (inactive) and 0.00484 (inactive), respectively. Besides, in [5], the NADPH fluorescence slope is -0.000178 (inactive).

Turning to `O=C(C1CCCN(c2nnc(-n3cccc3)s2)C1)N1CCC2(CC1)OCCO2` (configuration not stated), the cell count in assay [1] is 597. The inhibition in assay [1] was -2.2% (inactive); in assay [3], 8.1% (inactive); in assay [7], -2.39% (inactive); in assay [8], -5.8% (inactive). In addition, the inhibition of aggregation in [2] is 1.5% (inactive). Further, the nuclei count in assay [2] is 115%; in [3], 92.8%. Further, the fluorescence slope in [4] is -0.388 (inactive). In addition, in assay [5], the NADPH fluorescence slope is -4.5e-05 (inactive). Moreover, the slope in assay [6] was 0.00502 (inactive). Moreover, the molecule was called inactive in assay [10].

On to `OC(CNC1CCCCC1)c1ccccc1` (configuration not stated), for which the cell count in assay [1] was 317. Besides, the inhibition in assay [1] is -2.5% (inactive); in assay [3], -91.2% (inactive); in [7], 10.6% (inactive); in assay [8], 22.6% (inactive). Further, in assay [2], the inhibition of aggregation is 17.9% (inactive). Further, the nuclei count turned out to be 107% in assay [2] and 105% in assay [3]. Moreover, the fluorescence slope in assay [4] is -0.399 (inactive). In assay [5], the NADPH fluorescence slope is -4.1e-05 (inactive). For the same molecule, the slope in assay [6] is 0.00434 (inactive). For the same molecule, in assay [10], the molecule was classed as inactive.

Consider `CC(C)=CCSc1nnc([C@@H](N)Cc2c[nH]c3ccccc23)o1`, for which the cell count in assay [1] came to 593. Also, the inhibition in assay [1] was 0.9% (inactive); in [3], 2.3% (inactive); in assay [7], 5.87% (inactive); in [8] it was 2.18% (inactive). For the same molecule, the inhibition of aggregation in assay [2] was 14.2% (inactive). Moreover, the nuclei count in assay [2] worked out at 101%; in assay [3], 92.2%. For the same molecule, the fluorescence slope in assay [4] is -0.561 (inactive); in [9], 0.00453 (inactive). The NADPH fluorescence slope in assay [5] was 2.9e-05 (inactive).

In turn, `CNP1(NC)=NC(C(F)(F)F)=NC(C(F)(F)F)=N1` registered a cell count in [1] of 338. Further, the inhibition is -24% (inactive) in assay [1], -0.4% (inactive) in assay [3], -2.73% (inactive) in [7] and 97.8% (active) in assay [8]. In assay [2], the inhibition of aggregation was 6.8% (inactive). The results for the nuclei count in assay [2] and in assay [3] were 112% and 89.8%, respectively. In addition, the fluorescence slope in assay [4] is -0.447 (inactive). The NADPH fluorescence slope in assay [5] was -3.2e-05 (inactive). Further, in [6], the slope is 0.00454 (inactive). Also, in assay [10], the molecule was classed as inactive.

Regarding `O=C(Cn1cc(C(=O)c2ccccc2)c2ccccc21)NCc1ccco1`, in assay [1], the cell count was found to be 229. Moreover, the inhibition is -1.4% (inactive) in assay [1], -0.3% (inactive) in [3], -5.96% (inactive) in [7] and -16.8% (inactive) in assay [8]. Also, in assay [2], the inhibition of aggregation was 3.1% (inactive). Besides, the nuclei count in assay [2] came out at 89.8%; in assay [3] it was 103%. The fluorescence slope in assay [4] was -0.567 (inactive); in [9], 0.00474 (inactive). Further, the NADPH fluorescence slope in [5] is -1.5e-05 (inactive).

Take `CCN1CCN(c2ncnc3ccc(Br)cc23)CC1`: in [1], the cell count was determined as 207. Also, the inhibition in [1] was 2.1% (inactive); in assay [3], -79% (inactive); in [7], 13.3% (inactive); in [8], 8.78% (inactive). Besides, the inhibition of aggregation in assay [2] was 48% (active). Moreover, the nuclei count was 77.2% in [2] and 99.3% in assay [3]. Further, the fluorescence slope in assay [4] is -0.583 (inactive); in assay [9], 0.00395 (inactive). In addition, the NADPH fluorescence slope in assay [5] was 2.1e-06 (inactive).

With `Cc1ccc(S(=O)(=O)Cc2ccc(C(=O)N3CCC4(CC3)OCCO4)o2)cc1`, in assay [1], the cell count came out at 602. For the same molecule, the inhibition in assay [1] is -6.9% (inactive); in [3] it was -17.6% (inactive); in [7] it was -7.38% (inactive); in assay [8] it was -9.45% (inactive). Also, the inhibition of aggregation in assay [2] is 16.1% (inactive). For the same molecule, the nuclei count in assay [2] worked out at 113%; in [3], 102%. In addition, the fluorescence slope in assay [4] was -0.432 (inactive); in [9], 0.00517 (inactive). The NADPH fluorescence slope in assay [5] was -0.000506 (inactive).

`Cc1ccc(O)c(CN2CCN(c3ccccc3)CC2)c1` had a cell count in assay [1] of 307. In addition, the inhibition is 1% (inactive) in assay [1], -91.9% (inactive) in [3], 12% (inactive) in [7] and 15.6% (inactive) in assay [8]. For the same molecule, the inhibition of aggregation in [2] was -4.7% (inactive). The nuclei count amounted to 95.9% in [2] and 120% in assay [3]. The fluorescence slope was -0.202 (inactive) in assay [4] and 0.00457 (inactive) in assay [9]. In addition, the NADPH fluorescence slope in assay [5] is -1.8e-05 (inactive).

The values are drawn from PubChem BioAssay.
